The values that follow come from paper PMC3954946 (Journal of medicinal chemistry, 2013).

SMILES strings stand for the structures. A value given as a limit tells only on which side of the number the result lay.

In one series the test system is HCV genotype 1 (GT-1). The following applies: triple combination with Peg-IFN/RBV, genotype-1 naive patients; cited from earlier work.
Series [1] concerns HCV GT-1b Con1 subgenomic replicon. Particulars: genotype not given; cited from earlier work.
Series [2] shares this test system. Put plainly: Stable HCV GT-1b Con1 subgenomic replicon assay. It is filed as cell-based, Hepatitis C virus. For orientation: Replicon systems follow genome replication, usually without infectious particles.
Series [3] has as its system HCV GT-1a H77 subgenomic replicon. Description: Stable HCV GT-1a H77 subgenomic replicon assay. It is filed as cell-based, Hepatitis C virus. The following applies: for Plasma Shift fold: EC50 with 40% human serum vs without, GT-1a and GT-1b.
A short description of the next series: Pharmacokinetics in rat. The following applies: male, Wistar/Han (CRL:WI), plasma, po. Format: in vivo, Male Wistar/Han (CRL:WI) rats.
The subject of series [4] is GT-1b Con1 transient replicon with NS5B clinical isolates. Description: Transient HCV replicon assay, panel of GT-1b NS5B clinical isolates. Particulars: Hepatitis C virus, GT1B, read-out: mean EC50, GT 1b panel, geometric mean. Format: cell-based.
A further series is described as follows: Pharmacokinetics in dog. Format: in vivo, Male beagle dogs. Particulars: male, beagle, plasma, po. Put shortly: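 Male beagle dogs with free access to food and water received a single oral dose of test compound by gavage in 2% Klucel LF in water. Blood was collected into EDTA tubes at typically 0.25, 0.5, 1, 2, 4, 6, 8 and 24 h post-dose. Plasma concentrations were measured by LC/MS/MS after protein precipitation with acetonitrile.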

Turning to `CC(C)(C)NC(=O)N[C@H](C(=O)N1C[C@H]2[C@@H]([C@H]1C(=O)NC(CC1CCC1)C(=O)C(N)=O)C2(C)C)C(C)(C)C` (stereo partly drawn) [Boceprevir], the SVR rates with HCV genotype 1 (GT-1) is on record as at most 68%.
Broadly, the EC50 is the concentration giving half of the maximal effect. As to `COc1c(/C=C/c2ccc(NS(C)(=O)=O)cc2)cc(-c2cc(F)c[nH]c2=O)cc1C(C)(C)C` [Compound 7, reference compound], the “activity in the HCV subgenomic replicon assay” value in series [1] is on record as “single digit nM”. The EC50 was determined as 3 nM in series [2] (Hepatitis C virus, GT1B, read-out: GT-1b EC50) and 8 nM in series [3] (Hepatitis C virus, GT1A, read-out: GT-1a EC50).
For the molecule `CC(C)(C)c1cc(-c2cc(F)c[nH]c2=O)c2ncc(-c3ccc(NS(C)(=O)=O)cc3)cc2c1` [Compound 34], in series [3] (desmethoxy analog vs 33, replicon GT-1a and GT-1b), the drop in activity is recorded as 4-to 6 fold.
With `COc1c(C(C)(C)C)cc(-n2ccc(=O)[nH]c2=O)c2ncc(-c3ccc(NS(C)(=O)=O)cc3)cc12` [Compound 35, N-[4-[6-tert-Butyl-8-(2,4-dioxopyrimidin-1-yl)-5-methoxy-3-quinolyl]phenyl] methanesulfonamide], in series [3], the “Plasma Shift fold” value is 1.7–2.2 fold.
Consider `COc1c(C(C)(C)C)cc(-n2ccc(=O)[nH]c2=O)c2ccc(-c3ccc(NS(C)(=O)=O)cc3)cc12` [Compound 36, N-[4-[7-tert-Butyl-5-(2,4-dioxopyrimidin-1-yl)-8-methoxy-2-naphthyl]phenyl] methanesulfonamide], for which the “increase in potency against both genotypes with respect to quinoline 35” value in series [3] (replicon GT-1a and GT-1b) is recorded as 2- to 3 fold.
`COc1c(C(C)(C)C)cc(-c2ccc[nH]c2=O)c2ncc(-c3ccc(NS(C)(=O)=O)cc3)cc12` [Compound 39, N-[4-[6-tert-Butyl-5-methoxy-8-(2-oxo-1H-pyridin-3-yl)-3-quinolyl]phenyl] methanesulfonamide]: the “Plasma Shift fold” value in series [3] is 0.8–3.5 fold.
Consider `COc1ccc(-c2cc(C(C)(C)C)c(OC)c3cc(-c4ccc(NS(C)(=O)=O)cc4)cnc23)c(=O)[nH]1` [Compound 41, N-[4-[6-tert-Butyl-5-methoxy-8-(6-methoxy-2-oxo-1H-pyridin-3-yl)-3-quinolyl]phenyl] methanesulfonamide], for which the concentration at 8 h is 1220 nM in “Pharmacokinetics in rat” and 1950 nM in “Pharmacokinetics in dog”. For the same molecule, the “improvement in the 40% HS replicon assay” value in series [3] (vs lead compound 7) is 6 fold. Besides, the EC50 in series [4] was 0.26 nM.
For `COc1c(C(C)(C)C)cc(N2CCCNC2=O)c2ncc(-c3ccc(NS(C)(=O)=O)cc3)cc12` [Compound 43], the “decrease in potency against GT-1b” value in series [2] (vs dihydrouracil 42) was 6 fold. In addition, the “decrease in potency against GT-1a” value in series [3] (vs dihydrouracil 42) worked out at 14 fold.
Consider `COc1c(C(C)(C)C)cc(-c2cn(C)c(=O)[nH]c2=O)c2ncc(-c3ccc(NS(C)(=O)=O)cc3)cc12` [Compound 44], for which, in series [3] (replicon GT-1a and GT-1b), the “increase in potency against both genotypes with respect to quinoline 35” value is on record as ~ 2 fold.
In the series “Pharmacokinetics in rat”, `COc1ccc(-c2cc(C(C)(C)C)c(OC)c3cc(N4CC[C@H](CNS(C)(=O)=O)C4)cnc23)c(=O)[nH]1` [Compound 50, N-[[(3S)-1-[6-tert-butyl-5-methoxy-8-(6-methoxy-2-oxo-1H-pyridin-3-yl)-3-quinolyl]pyrrolidin-3-yl]methyl]methanesulfonamide] showed a concentration at 8 h of 3500 nM.
On to `COc1c(C2(C(F)F)CC2)cc(-n2ccc(=O)[nH]c2=O)c2ncc(-c3ccc(NS(C)(=O)=O)cc3)cc12` [Compound 53, N-[4-[6-[1-(Difluoromethyl)cyclopropyl]-8-(2,4-dioxopyrimidin-1-yl)-5-methoxy-3-quinolyl]phenyl]methanesulfonamide], for which the “improvement in potency with respect to compounds 51 and 52” value in series [3] (replicon GT-1a and GT-1b) is 3- to 9 fold.
On to `CCC[C@H](NC(=O)[C@@H]1[C@H]2CCC[C@H]2CN1C(=O)[C@@H](NC(=O)[C@@H](NC(=O)c1cnccn1)C1CCCCC1)C(C)(C)C)C(=O)C(=O)NC1CC1` [Telaprevir], for which the SVR rates entry in the series on HCV genotype 1 (GT-1) is listed as “up to 75%”.
